Data from PMC9257424 (The Journal of Biological Chemistry, 2022).
Entries after “also recorded” stand apart in the source; their conditions may differ.

What was measured:
[1] = target: T1, L. blandensis dGTPase F40N (Leeuwenhoekiella blandensis, UniProt A3XHN1, F40N); assay: Enzyme-coupled dGTPase activity assay, F40N mutant; type: biochemical; details: dATP titration at 1 mM dGTP
T1 sequence (A3XHN1 3-442 F40N): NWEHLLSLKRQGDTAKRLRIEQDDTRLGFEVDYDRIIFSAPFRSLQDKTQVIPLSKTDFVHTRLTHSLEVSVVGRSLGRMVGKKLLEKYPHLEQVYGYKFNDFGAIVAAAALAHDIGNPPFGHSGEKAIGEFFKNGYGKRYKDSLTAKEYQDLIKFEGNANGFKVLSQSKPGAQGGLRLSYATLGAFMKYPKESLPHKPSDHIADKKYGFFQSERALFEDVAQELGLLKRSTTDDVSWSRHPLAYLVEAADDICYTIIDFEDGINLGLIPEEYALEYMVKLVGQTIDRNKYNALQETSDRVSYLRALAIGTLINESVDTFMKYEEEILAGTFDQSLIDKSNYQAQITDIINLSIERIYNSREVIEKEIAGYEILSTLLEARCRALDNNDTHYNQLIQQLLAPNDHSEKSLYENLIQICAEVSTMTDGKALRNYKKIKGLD
Procedure, shortened: (§1)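 Variants of residues 3–442 were made by site-directed mutagenesis, expressed in E. coli BL21(DE3), and purified by Ni–NTA and size exclusion. dATP was serially diluted into buffer containing 1 mM dGTP (100 mM Tris pH 8, 5 mM MgCl2, 125 μM MnCl2, 5 mM phosphate). Reactions started with 1:1 addition of a 2× mix (~120 nM monomer, PNP, XOD). A297 was read at 25 °C, converted to v0/[E]t, and kcat,app versus dATP was Hill-fitted for K1/2.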

[2] = target: T2, L. blandensis dGTPase R28A (Leeuwenhoekiella blandensis, UniProt A3XHN1, R28A); assay: Enzyme-coupled dGTPase activity assay, R28A mutant; type: biochemical; details: dATP titration at 1 mM dGTP
T2 sequence (A3XHN1 3-442 R28A): T1 sequence (A3XHN1 3-442 F40N)
Procedure, shortened: as §1

[3] = system: L. blandensis dGTPase R37A; assay: Enzyme-coupled dGTPase activity assay, R37A mutant; type: biochemical, Leeuwenhoekiella blandensis; details: dATP titration at 1 mM dGTP
Procedure, shortened: as §1

[4] = target: T3, L. blandensis dGTPase (WT) (Leeuwenhoekiella blandensis, UniProt A3XHN1); assay: HPLC dGTPase activity assay, WT enzyme; type: biochemical; details: mixture of eight standard dNTPs and NTPs, 1 mM each, 1 h
T3 sequence (A3XHN1 3-442): T1 sequence (A3XHN1 3-442 F40N)

[5] = target: T4, L. blandensis dGTPase V74Q (Leeuwenhoekiella blandensis, UniProt A3XHN1, V74Q); assay: Enzyme-coupled dGTPase activity assay, V74Q mutant; type: biochemical
T4 sequence (A3XHN1 3-442 V74Q): T1 sequence (A3XHN1 3-442 F40N)
Procedure, shortened: as §1

[6] = target: T3, L. blandensis dGTPase (WT); assay: Enzyme-coupled dGTPase activity assay, WT enzyme; type: biochemical
[7] = target: Leeuwenhoekiella blandensis MED217 dGTPase (SAMHD1 homolog), wild type, residues 3 to 442 (Leeuwenhoekiella blandensis MED217); assay: cryo-EM structure
[8] = target: Leeuwenhoekiella blandensis MED217 dGTPase (SAMHD1 homolog), wild type, residues 3 to 442 (Leeuwenhoekiella blandensis MED217); assay: crystal structure

Row | stoichiometry N [7] | stoichiometry N [8] | Molecule | activation by dATP [1] | activation by dATP [2] | activation by dATP [3] | hydrolysis as substrate [4] | EC50 [5] | EC50 [6] | increase of dGTPase kcat by dATP ([6]; WT, 500 µM dATP versus dGTP-only) | fold activation of turnover rate by dATP ([6]; WT, calculated with n^H = 2, dGTP concentration at saturation) | fold activation of turnover rate by dATP ([6]; WT, calculated with n^H = 2, dGTP less than ~160 µM) | n^H (Hill coefficient) of activation by dATP ([6]; WT, dATP titration at 1 mM dGTP)
1 | – | – | Nc1ncnc2c1ncn2[C@H]1C[C@H](O)[C@@H](COP(=O)(O)OP(=O)(O)OP(=O)(O)O)O1 [dATP] | eliminated allosteric activation by dATP | eliminate activation by dATP; also recorded: not activated by dATP | eliminate activation by dATP; also recorded: not activated by dATP | not used as a substrate | 180 ± 16 µM | 36 ± 3 µM | ~50% | ~1.6 fold | more than threefold | 1.3 ± 0.1
2 | 6 | 6 | Leeuwenhoekiella blandensis MED217 dGTPase (SAMHD1 homolog), wild type, residues 3 to 442 (enzyme) | – | – | – | – | – | – | – | – | – | –
